Assay results: article PMC6261781 (Cell chemical biology, 2018)
Structures can show the parent of a compound that is named as a salt.

Columns and labels:
[1] = in vitro; format: cell-based, human; conditions: human
[2] = tested on: MT-4 cells; assay: in vitro; format: cell-based, human; conditions: for S.I. with (CC50/IC50^WT): CC50 in MT-4 / IC50 against HIV-1^WT
[3] = tested on: HIV-1^WT; assay: Anti-HIV-1 MTT assay; format: cell-based; conditions: read-out: Anti-HIV-1 IC50 against HIV-1^WT, MT-4 cells, mean ± 1 S.D.
[4] = tested on: HIV-1^67-75; assay: Anti-HIV-1 MTT assay in MT-4 cells; format: cell-based
[5] = tested on: HIV-1EFdA^R; assay: p24 assay using MT-4 cells; format: cell-based; conditions: for Activity against HIV-1EFdA^R (in words) / Fold change of IC50 against HIV-1EFdA^R compared with HIV-1^WT: p24 assay, MT-4 cells; for Activity against HIV-1EFdA^R (in words): concentrations up to 1 μM; for IC50: Human immunodeficiency virus 1, MT4, read-out: IC50 against HIV-1EFdA^R
Outline: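 MT-4 cells (RPMI 1640, 10% FCS, 37°C, 5% CO2) infected with a recombinant HIV-1NL4-3-based clone and cultured 5 days with test compound. Supernatant p24 was measured by chemiluminescent enzyme immunoassay, and signal (cps) was converted to ng/ml against a 2-fold serial-dilution p24 standard curve. Run in triplicate in two or three independent experiments; IC50 was calculated per experiment and averaged.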

[6] = tested on: HIV-1; conditions: ref Takamatsu et al., 2015; cited from earlier work
[7] = tested on: HBV; conditions: ref Takamatsu et al., 2015; cited from earlier work
[8] = tested on: HIV-1 with I142V, T165R, and M184V in RT; conditions: ref Kawamoto et al., 2008; cited from earlier work
[9] = 10-mg single dose in humans; ref Grobler et al., CROI. Abstr. 98, 2016; cited from earlier work
[10] = tested on: HIV-1^M184V; conditions: ref Kawamoto et al., 2008; Maeda et al., 2014; cited from earlier work
[11] = ref Nakata et al., 2007; cited from earlier work
[12] = tested on: HIV-1^K65R; assay: Anti-HIV-1 MTT assay in MT-4 cells; format: cell-based
[13] = tested on: HIV-1^M184V; assay: Anti-HIV-1 MTT assay in MT-4 cells; format: cell-based
[14] = tested on: HIV-1^T215F; assay: Anti-HIV-1 MTT assay in MT-4 cells; format: cell-based

## Nc1nc(N)c2ncn([C@H]3C[C@H](O)[C@](CO)(CF)O3)c2n1 [FMAdA, 4′-fluoromethyl-2-amino-2′-deoxyadenosine]
[1]
  CC50: 22.2 ± 4.1 µM
[2]
  S.I. with (CC50/IC50^WT): 7,400

## Nc1nc(NC2CC2)c2ncn([C@H]3C=C[C@@H](CO)C3)c2n1 [ABC, abacavir, reference compound]
[3]
  IC50: 0.263 ± 0.0076 µM
[1]
  CC50: > 100 µM
[2]
  S.I. with (CC50/IC50^WT): >380
[4]; Human immunodeficiency virus 1, MT4, read-out: IC50 against HIV-1^67-75
  IC50: > 1 µM

## Nc1ccn([C@H]2C[C@H](O)[C@](CO)(CF)O2)c(=O)n1 [FMdC, 4′-fluoromethyl-2′-deoxycytidine]
[1]
  CC50: 4 µM
[2]
  S.I. with (CC50/IC50^WT): 120

## Cc1cn([C@H]2C[C@H](N=[N+]=[N-])[C@@H](CO)O2)c(=O)[nH]c1=O [AZT, zidovudine, reference compound]
[3]
  IC50: 0.0374 ± 0.0075 µM
[1]
  CC50: > 100 µM
[2]
  S.I. with (CC50/IC50^WT): > 2,670

## C#C[C@]1(CO)O[C@@H](n2ccc(N)nc2=O)C[C@@H]1O [EdC, 4′-ethynyl-2′-deoxycytidine]
[5]
  Activity against HIV-1EFdA^R (in words): favorable activity

## Nc1nc(F)nc2c1ncn2[C@H]1C[C@H](O)[C@](CO)(CF)O1 [FMFdA, 4′-fluoromethyl-2-fluoro-2′-deoxyadenosine]
[1]
  CC50: 6.6 ± 0.5 µM
[2]
  S.I. with (CC50/IC50^WT): 260

## N#C[C@]1(CO)O[C@@H](n2cnc3c(=O)[nH]c(N)nc32)C[C@@H]1O [CdG, reference compound]
[6]
  Anti-HIV-1 activity (in words): sub nano molar
[7]
  Anti-HBV activity (in words): sub nano molar

## C#C[C@]1(CO)O[C@@H](n2cnc3c(N)nc(F)nc32)C[C@@H]1O [EFdA, 4′-ethynyl-2-fluoro-2′-deoxyadenosine]
[8]
  Resistance, fold change compared with HIV-1^WT: 22 fold
[9]
  Time with concentrations exceeding projected efficacious concentrations: at least 7 days
[10]
  Fold decrease in activity against HIV-1^M184V (previous observation): ~ 6 fold
[7]
  Anti-HBV activity (in words): minor anti-HBV activity
[5]
  IC50: 0.042 µM
  Fold change of IC50 against HIV-1EFdA^R compared with HIV-1^WT: 52 fold
  Activity against HIV-1EFdA^R (in words): favorable activity
[1]
  CC50: 19.2 ± 6 µM
[2]
  S.I. with (CC50/IC50^WT): 64,000

## CC[C@]1(CO)O[C@@H](n2cnc3c(O)nc(N)nc32)C[C@@H]1O [EtdG, 4′-ethyl-2′-deoxyguanosine]
[1]
  CC50: 47 ± 3.2 µM
[2]
  S.I. with (CC50/IC50^WT): 8,390

## CNc1nc(N)nc2c1ncn2[C@H]1C[C@H](O)[C@](CO)(CF)O1 [FMAMdA, 4′-fluoromethyl-2-amino-N6-methyl-2′-deoxyadenosine]
[1]
  CC50: > 100 µM
[2]
  S.I. with (CC50/IC50^WT): >600

## C#C[C@]1(COP(=O)(O)OP(=O)(O)OP(=O)(O)O)O[C@@H](n2cnc3c(N)nc(F)nc32)C[C@@H]1O [EFdA-TP, EFdA-triphosphate]
[11]
  Intracellular half-life: ≥ 17 h

## C[C@]1(CO)O[C@@H](n2cnc3c(N)nc(N)nc32)C[C@@H]1O [MAdA, 4′-methyl-2-amino-2′-deoxyadenosine]
[1]
  CC50: 4 ± 0.3 µM
[2]
  S.I. with (CC50/IC50^WT): 15

## CC(C)OC(=O)OCOP(=O)(CO[C@H](C)Cn1cnc2c(N)ncnc21)OCOC(=O)OC(C)C [TDF, tenofovir disoproxil fumarate, reference compound]
[3]
  IC50: 0.204 ± 0.127 µM
[1]
  CC50: 39.4 ± 7.3 µM
[2]
  S.I. with (CC50/IC50^WT): 190

## CC[C@]1(CO)O[C@@H](n2cnc3c(N)nc(N)nc32)C[C@@H]1O [EtAdA, 4′-ethyl-2-amino-2′-deoxyadenosine]
[1]
  CC50: 35.9 ± 3.1 µM
[2]
  S.I. with (CC50/IC50^WT): 4,030

## Cc1cn(C2CC(O)C(C#N)(CO)O2)c(=O)[nH]c1=O (stereo not shown) [CdT, 4′-cyano-2′-deoxythymidine]
[3]
  IC50: 0.0091 ± 0.0073 µM
[12]
  Fold change of IC50 against HIV-1^K65R compared with HIV-1^WT (in parentheses): 0.2 fold
[13]
  Fold change of IC50 against HIV-1^M184V compared with HIV-1^WT (in parentheses): 1.3 fold
[13]; read-out: Anti-HIV-1 IC50 against HIV-1^M184V
  IC50: 0.0117 ± 0.0024 µM
[5]
  Activity against HIV-1EFdA^R (in words): favorable activity
[2]
  S.I. with (CC50/IC50^WT): > 1,100
[2]; read-out: CC50 in MT-4, MT-4 cells, 7 days of culture
  CC50: > 10 µM
[4]; MT-4 cells, MTT assay
  Fold change of IC50 against HIV-1^67-75 compared with HIV-1^WT (in parentheses): 0.9 fold
[14]
  Fold change of IC50 against HIV-1^T215F compared with HIV-1^WT (in parentheses): 0.3 fold
[14]; read-out: Anti-HIV-1 IC50 against HIV-1^T215F
  IC50: 0.003 µM

## C[C@]1(CO)O[C@@H](n2cnc3c(O)nc(N)nc32)C[C@@H]1O [MdG, 4′-methyl-2′-deoxyguanosine]
[1]
  CC50: 4.6 ± 0.6 µM
[2]
  S.I. with (CC50/IC50^WT): 25

## C#C[C@]1(CO)O[C@@H](n2cnc3c(=O)[nH]c(N)nc32)C[C@@H]1O [EdG, 4′-ethynyl-2′-deoxyguanosine]
[5]
  Activity against HIV-1EFdA^R (in words): favorable activity
[1]
  CC50: 7 µM
[2]
  S.I. with (CC50/IC50^WT): 4,350

## N#C[C@]1(CO)O[C@@H](n2cnc3c(N)nc(N)nc32)C[C@@H]1O [CAdA, 4′-cyano-2-amino-2′-deoxyadenosine]
[6]
  Anti-HIV-1 activity (in words): sub nano molar
[7]
  Anti-HBV activity (in words): sub nano molar
[5]
  Activity against HIV-1EFdA^R (in words): favorable activity
[1]
  CC50: 3.5 ± 1.2 µM
[2]
  S.I. with (CC50/IC50^WT): 17,500

## C=C[C@]1(CO)O[C@@H](n2cnc3c(N)nc(N)nc32)C[C@@H]1O [VAdA, 4′-vinyl-2-amino-2′-deoxyadenosine]
[5]
  IC50: 0.804 µM
  Fold change of IC50 against HIV-1EFdA^R compared with HIV-1^WT: 190 fold
[1]
  CC50: 20.6 ± 3.2 µM
[2]
  S.I. with (CC50/IC50^WT): 4,790
